Values after ≈ are worked out from the molar mass of the structure shown. Active and inactive are the calls of the source. No cut-off for these calls is given here.
Key:
Candida albicans [1] = test: Antimicrobial activity against Chk1 deficient Candida albicans CHK21 dissociated biofilms at cell density of 10^8 cells/ml after 48 hrs by XTT assay; format: functional; conditions: CHK21, 48 h
In short: (§1)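 Polystyrene-well biofilms (48 h, 37°C) washed, then broken up in 100 µl RPMI by scraping and aspiration. Cells used undiluted (about 2 x 10^8 cells/ml equivalent) or adjusted by A600 against a hemacytometer-calibrated yeast standard curve. Drug exposure at 37°C for 48 h (caspofungin 24 h), then XTT/menadione read at 490 nm.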

Candida albicans [2] = test: Antimicrobial activity against Chk1 deficient Candida albicans CHK21 intact biofilms after 48 hrs by XTT assay; format: functional; conditions: CHK21, 48 h
In short: (§2)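 Biofilm seeded at 1 x 10^6 cells/ml in RPMI in polystyrene microtiter wells and grown 48 h at 37°C in a moist chamber. Washed once and drug added to the same well (twofold dilutions, 1,024 to 0.0313 µg/ml) for 48 h at 37°C (caspofungin 24 h). Read-out: XTT/menadione reduction at 490 nm.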

Candida albicans [3] = test: Antimicrobial activity against Candida albicans SC5314 at 512 ug/ml at planktonic cell density of 5 x 10^7 cells/ml after 48 hrs by XTT assay; format: functional; conditions: SC5314, 48 h
Candida albicans [4] = test: Antimicrobial activity against Candida albicans SC5314 dissociated biofilms grown on silicone-elastomer coated latex surface at cell density of 10^3 cells/ml at 0.25 to 8 ug/ml by XTT assay; format: functional, organism-based
In short: (§3)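 1-cm discs of denture acrylic, PVC catheter or silicone elastomer-coated latex catheter, ethylene-oxide sterilised. Seeded with 1 ml of 1 x 10^6 cells/ml, adhesion 90 min at 37°C, washed, grown 48 h at 37°C in RPMI. Biofilm scraped off, set to 1 x 10^3 or 1 x 10^8 cells/ml, exposed to fluconazole, read by XTT at 490 nm.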

Candida albicans [5] = test: Antimicrobial activity against Candida albicans SC5314 dissociated biofilms grown on polyvinylchloride catheter surface at cell density of 10^8 cells/ml at 0.25 to 8 ug/ml by XTT assay; format: functional, organism-based; in short: as §3
Candida albicans [6] = test: Antimicrobial activity against Candida albicans GDH2346 intact biofilms after 48 hrs by XTT assay; format: functional; conditions: GDH2346, 48 h; in short: as §2
Candida albicans [7] = test: Antimicrobial activity against Candida albicans FH1 at planktonic cell density of 10^3 cells/ml after 48 hrs by XTT assay; format: functional; conditions: FH1, 48 h
In short: (§4)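 YNB-grown yeast (50 mM glucose, room temperature, shaken, to ~2 x 10^8 cells/ml) washed into MOPS-buffered RPMI 1640 with L-glutamine and set to the stated density. Exposed to twofold serial drug dilutions (1,024 to 0.0313 µg/ml) at 37°C, 48 h (caspofungin 24 h), with drug-free controls. Read-out: XTT (0.5 g/liter) plus 1 µM menadione, formazan at 490 nm.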

Candida albicans [8] = test: Antimicrobial activity against Candida albicans FH1 at planktonic cell density of 10^8 cells/ml after 48 hrs by XTT assay; format: functional; conditions: FH1, 48 h; in short: as §4
Candida albicans [9] = test: Antimicrobial activity against Candida albicans FH1 dissociated biofilms at cell density of 10^8 cells/ml after 48 hrs by XTT assay; format: functional; conditions: FH1, 48 h; in short: as §1
Candida albicans [10] = test: Antimicrobial activity against Candida albicans FH1 intact biofilms after 48 hrs by XTT assay; format: functional; conditions: FH1, 48 h; in short: as §2
Candida albicans [11] = test: Antimicrobial activity against fluconazole-resistant Candida albicans FH5 at planktonic cell density of 10^3 cells/ml after 48 hrs by XTT assay; format: functional; conditions: FH5, 48 h; in short: as §4
Candida albicans [12] = test: Antimicrobial activity against fluconazole-resistant Candida albicans FH5 dissociated biofilms at cell density of 10^8 cells/ml after 48 hrs by XTT assay; format: functional; conditions: FH5, 48 h; in short: as §1
Candida albicans [13] = test: Antimicrobial activity against fluconazole-resistant Candida albicans FH5 intact biofilms after 48 hrs by XTT assay; format: functional; conditions: FH5, 48 h; in short: as §2
Candida albicans [14] = test: Antimicrobial activity against Cdr1, Cdr2 and Mdr1 deficient Candida albicans DSY1050 at planktonic cell density of 10^3 cells/ml after 48 hrs by XTT assay; format: functional; conditions: DSY1050, 48 h; in short: as §4
Candida albicans [15] = test: Antimicrobial activity against Cdr1, Cdr2 and Mdr1 deficient Candida albicans DSY1050 dissociated biofilms at cell density of 10^3 cells/ml after 48 hrs by XTT assay; format: functional; conditions: DSY1050, 48 h; in short: as §1
Candida albicans [16] = test: Antimicrobial activity against Cdr1, Cdr2 and Mdr1 deficient Candida albicans DSY1050 dissociated biofilms at cell density of 10^8 cells/ml after 48 hrs by XTT assay; format: functional; conditions: DSY1050, 48 h; in short: as §1
Candida albicans [17] = test: Antimicrobial activity against Cdr1, Cdr2 and Mdr1 deficient Candida albicans DSY1050 intact biofilms after 48 hrs by XTT assay; format: functional; conditions: DSY1050, 48 h; in short: as §2
Candida albicans [18] = test: Antimicrobial activity against Candida albicans SC5314 dissociated biofilms grown on polymethylmethacrylate surface at cell density of 10^3 cells/ml at 0.25 to 8 ug/ml by XTT assay; format: functional, organism-based; in short: as §3
Candida albicans [19] = test: Antimicrobial activity against Candida albicans SC5314 at planktonic cell density of 10^3 cells/ml after 48 hrs by XTT assay; format: functional; conditions: SC5314, 48 h; in short: as §4
Candida albicans [20] = test: Antimicrobial activity against Candida albicans SC5314 dissociated biofilms at cell density of 10^3 cells/ml after 48 hrs by XTT assay; format: functional; conditions: SC5314, 48 h; in short: as §1
Candida albicans [21] = test: Antimicrobial activity against Candida albicans SC5314 at planktonic cell density of 10^8 cells/ml after 48 hrs by XTT assay; format: functional; conditions: SC5314, 48 h; in short: as §4
Candida albicans [22] = test: Antimicrobial activity against Candida albicans SC5314 intact biofilms after 48 hrs by XTT assay; format: functional; conditions: SC5314, 48 h; in short: as §2
Candida albicans [23] = test: Antimicrobial activity against Candida albicans GDH2346 at planktonic cell density of 10^3 cells/ml after 48 hrs by XTT assay; format: functional; conditions: GDH2346, 48 h; in short: as §4
Candida albicans [24] = test: Antimicrobial activity against Candida albicans GDH2346 dissociated biofilms at cell density of 10^8 cells/ml after 48 hrs by XTT assay; format: functional; conditions: GDH2346, 48 h; in short: as §1
Candida albicans [25] = test: Inhibition of metabolic activity in Candida albicans SC5314 at 32 ug/ml in presence of 2 ug/ml calcineurin pathway inhibitor FK506; format: functional; parameters: scale not given: the % may be the effect or the level left
In short: (§5)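 SC5314 fluconazole susceptibility tested with or without FK506. Cell suspension, drug and FK506 volumes set to the final concentrations in 200 µl. Incubation at 37°C for 48 h, then metabolic activity by XTT/menadione at 490 nm.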

Candida albicans [26] = test: Inhibition of metabolic activity in Candida albicans SC5314 at 32 ug/ml; format: functional; parameters: scale not given: the % may be the effect or the level left; in short: as §5
Candida albicans [27] = test: Antimicrobial activity against Candida albicans planktonic forms; format: functional
In short: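 Yeast grown in YNB/50 mM glucose at room temperature to about 2 x 10^8 cells/ml, washed, and resuspended in MOPS-buffered RPMI 1640. Tested at 2 x 10^3 cells/ml (standard) or at densities from 1 x 10^3 to 1 x 10^8 cells/ml. Incubated with twofold drug dilutions at 37°C for 48 h (caspofungin 24 h). XTT-menadione read-out at 490 nm.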

Candida albicans [28] = test: Antimicrobial activity against Candida albicans intact biofilms; format: functional
In short: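 Biofilm formed in polystyrene wells from 1 x 10^6 cells/ml, 48 h at 37°C in MOPS-buffered RPMI 1640, washed once. Intact biofilm exposed in the same well to twofold serial drug dilutions (1,024 to 0.0313 µg/ml) at 37°C for 48 h (caspofungin 24 h), with drug-free controls. Metabolic activity measured by XTT plus 1 µM menadione, absorbance at 490 nm.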

Structure (SMILES): OC(Cn1cncn1)(Cn1cncn1)c1ccc(F)cc1F [FLUCONAZOLE]
- MIC80 (Candida albicans [1]): > 64 mg/L
- MIC80 (Candida albicans [2]): > 64 mg/L
- inhibition at 512 µg/mL (Candida albicans [3]): 40%
- Activity (Candida albicans [4]): Active
- Activity (Candida albicans [5]): inactive
- MIC80 (Candida albicans [6]): > 512 mg/L
- MIC80 (Candida albicans [7]): 4 mg/L (≈ 13.1 µM)
- MIC80 (Candida albicans [8]): > 512 mg/L
- MIC80 (Candida albicans [9]): > 512 mg/L
- MIC80 (Candida albicans [10]): > 512 mg/L
- MIC80 (Candida albicans [11]): 64 mg/L (≈ 209 µM)
- MIC80 (Candida albicans [12]): > 512 mg/L
- MIC80 (Candida albicans [13]): > 512 mg/L
- MIC80 (Candida albicans [14]): 0.25 mg/L (≈ 0.816 µM)
- MIC80 (Candida albicans [15]): 0.125 mg/L (≈ 0.408 µM)
- MIC80 (Candida albicans [16]): > 64 mg/L
- MIC80 (Candida albicans [17]): > 64 mg/L
- Activity (Candida albicans [18]): Active
- MIC80 (Candida albicans [19]): 0.5 mg/L (≈ 1.63 µM)
- MIC80 (Candida albicans [20]): 0.25 mg/L (≈ 0.816 µM)
- MIC80 (Candida albicans [21]): > 256 mg/L
- MIC80 (Candida albicans [22]): > 512 mg/L
- MIC80 (Candida albicans [23]): 2 mg/L (≈ 6.53 µM)
- MIC80 (Candida albicans [24]): > 64 mg/L
- Activity (Candida albicans [25]): 17%
- Activity (Candida albicans [26]): 15%
- MIC (Candida albicans [27]): 2 mg/L (≈ 6.53 µM)
- MIC (Candida albicans [28]): > 1020 mg/L

Reference: ChEMBL document CHEMBL1157378, “Role for cell density in antifungal drug resistance in Candida albicans biofilms” (2007)
